Activity calls are given as the source filed them. No cut-off for these calls is given here.
Columns and labels:
[1] = molecular target: T1, Histone acetyltransferase KAT8 (Homo sapiens) (UniProt Q9H7Z6); assay: Inhibition of human His-tagged MOF at 50 uM using histone H4 substrate by radioactive acetylation assay relative to control
T1 sequence (whole entry): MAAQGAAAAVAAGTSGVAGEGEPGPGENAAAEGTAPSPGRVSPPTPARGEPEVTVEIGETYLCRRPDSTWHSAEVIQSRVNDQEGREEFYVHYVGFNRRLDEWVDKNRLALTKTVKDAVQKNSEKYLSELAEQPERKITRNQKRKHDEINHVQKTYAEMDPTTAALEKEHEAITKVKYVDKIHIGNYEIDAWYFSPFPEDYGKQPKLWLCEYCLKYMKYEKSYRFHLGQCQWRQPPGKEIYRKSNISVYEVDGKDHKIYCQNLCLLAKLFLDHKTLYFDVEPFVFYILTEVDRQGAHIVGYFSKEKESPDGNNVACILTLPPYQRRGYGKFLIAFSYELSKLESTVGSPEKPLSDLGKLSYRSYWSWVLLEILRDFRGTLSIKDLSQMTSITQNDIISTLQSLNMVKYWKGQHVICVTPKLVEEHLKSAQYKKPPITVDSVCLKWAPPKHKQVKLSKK
Method in brief: (§1)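 His6-tagged hMOF catalytic domain (173-458) from E. coli, preincubated with compound for 15 min at room temperature in modified Tris buffer pH 7.5, then given biotinylated H4-derived peptide and [3H]acetyl-CoA. Reaction ran 240 min at room temperature, was captured on a streptavidin Flashplate, washed and scintillation-counted. Percent inhibition computed; IC50 from a nonlinear dose-response fit.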

[2] = molecular target: T1, Histone acetyltransferase KAT8 (Homo sapiens); assay: Inhibition of human His-tagged MOF at 100 uM using histone H4 substrate by radioactive acetylation assay relative to control; method in brief: as §1
[3] = molecular target: T2, Histone acetyltransferase KAT8 (Homo sapiens, UniProt Q9H7Z6); assay: Inhibition of human His-tagged MOF preincubated for 10 mins followed by biotin-labeled H4K16 substrate addition measured after 30 mins in presence of acetyl-CoA by alphascreen assay
T2 sequence (Q9H7Z6 whole entry): T1 sequence (whole entry)

[4] = molecular target: T2, Histone acetyltransferase KAT8; assay: Inhibition of human His-tagged MOF using histone H4 substrate by radioactive acetylation assay; method in brief: as §1
HCT-116 [5] = assay: Inhibition of colony formation in human HCT116 cells at 100 uM after 14 days by crystal violet staining based assay; type: functional, cell-based
[6] = molecular target: T1, Histone acetyltransferase KAT8 (Homo sapiens); assay: Inhibition of MOF in human HCT116 cells assessed as decrease in UCP2 mRNA level after 3 days by quantitative real-time PCR analysis
Homo sapiens [7] = organism: Homo sapiens; assay: Selectivity ratio of IC50 for DNMT1 (unknown origin) to IC50 for human His-tagged MOF by alphascreen assay
HCT-116 [8] = assay: Upregulation of IFI16 mRNA level in human HCT116 cells at 50 to 100 uM after 3 days by quantitative real-time PCR analysis
[9] = molecular target: T1, Histone acetyltransferase KAT8 (Homo sapiens); assay: Inhibition of MOF in human HCT116 cells assessed as decrease in H4K16 acetylation level after 24 hrs by Western blot analysis; type: cell-based
Method in brief: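 HCT116 cells treated for 24 h. Lysates run on 4–16% SDS-PAGE, transferred to nitrocellulose, blocked in 5% milk/PBST, primary antibody overnight at 4 °C, HRP donkey anti-rabbit secondary at 1:10000 for 1 h; H4K16 acetylation level read.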

[10] = molecular target: T1, Histone acetyltransferase KAT8 (Homo sapiens); assay: Inhibition of human His-tagged MOF using constant concentration acetyl-CoA and varying levels of histone H4 substrate by radioactive acetylation assay
[11] = molecular target: DNA (cytosine-5)-methyltransferase 1 (Homo sapiens, UniProt P26358); assay: Inhibition of DNMT1 (unknown origin)
Sequence of DNA (cytosine-5)-methyltransferase 1 (P26358 whole entry): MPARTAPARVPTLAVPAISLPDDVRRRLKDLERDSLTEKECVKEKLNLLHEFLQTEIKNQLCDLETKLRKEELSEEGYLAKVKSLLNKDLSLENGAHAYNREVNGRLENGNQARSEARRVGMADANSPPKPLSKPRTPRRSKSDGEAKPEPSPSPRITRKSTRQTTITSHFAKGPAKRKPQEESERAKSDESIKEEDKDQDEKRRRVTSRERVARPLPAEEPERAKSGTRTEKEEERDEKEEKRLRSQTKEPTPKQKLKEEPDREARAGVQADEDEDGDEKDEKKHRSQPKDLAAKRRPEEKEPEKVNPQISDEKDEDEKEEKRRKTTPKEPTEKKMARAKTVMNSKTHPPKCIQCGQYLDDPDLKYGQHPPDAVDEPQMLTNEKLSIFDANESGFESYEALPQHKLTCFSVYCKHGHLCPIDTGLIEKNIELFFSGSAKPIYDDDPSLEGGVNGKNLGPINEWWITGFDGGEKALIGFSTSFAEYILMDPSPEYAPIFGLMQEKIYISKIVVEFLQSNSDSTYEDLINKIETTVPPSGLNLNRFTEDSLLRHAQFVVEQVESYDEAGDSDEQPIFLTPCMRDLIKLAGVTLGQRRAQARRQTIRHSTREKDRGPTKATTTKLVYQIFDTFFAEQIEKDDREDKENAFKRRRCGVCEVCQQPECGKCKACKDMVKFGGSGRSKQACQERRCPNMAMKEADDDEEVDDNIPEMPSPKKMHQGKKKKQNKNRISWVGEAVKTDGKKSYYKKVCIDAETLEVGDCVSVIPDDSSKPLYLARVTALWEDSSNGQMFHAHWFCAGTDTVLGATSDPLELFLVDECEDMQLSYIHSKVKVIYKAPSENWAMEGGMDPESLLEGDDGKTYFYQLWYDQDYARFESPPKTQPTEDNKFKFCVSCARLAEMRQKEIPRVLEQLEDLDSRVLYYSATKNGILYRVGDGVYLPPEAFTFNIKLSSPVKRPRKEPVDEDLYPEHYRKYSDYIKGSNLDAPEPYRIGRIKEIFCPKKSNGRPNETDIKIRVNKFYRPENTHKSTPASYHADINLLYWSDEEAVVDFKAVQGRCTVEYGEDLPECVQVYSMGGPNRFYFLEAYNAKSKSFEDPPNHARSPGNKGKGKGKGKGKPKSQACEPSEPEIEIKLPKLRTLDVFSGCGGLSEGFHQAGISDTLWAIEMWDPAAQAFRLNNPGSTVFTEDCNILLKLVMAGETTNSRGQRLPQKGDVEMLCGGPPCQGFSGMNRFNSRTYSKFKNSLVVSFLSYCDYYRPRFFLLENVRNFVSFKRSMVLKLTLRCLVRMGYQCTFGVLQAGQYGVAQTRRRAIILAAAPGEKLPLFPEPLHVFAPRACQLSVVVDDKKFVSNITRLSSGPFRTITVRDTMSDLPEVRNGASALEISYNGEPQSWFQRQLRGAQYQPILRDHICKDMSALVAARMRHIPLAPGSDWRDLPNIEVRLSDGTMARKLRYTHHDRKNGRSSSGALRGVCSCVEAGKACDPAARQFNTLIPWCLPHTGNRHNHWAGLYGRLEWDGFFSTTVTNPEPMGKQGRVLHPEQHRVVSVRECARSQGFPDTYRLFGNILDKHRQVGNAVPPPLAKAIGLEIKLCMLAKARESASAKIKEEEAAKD

Homo sapiens [12] = organism: Homo sapiens; assay: Selectivity ratio of IC50 for PRMT1 (unknown origin) to IC50 for human His-tagged MOF by alphascreen assay
Histone deacetylase 1 = Histone deacetylase 1 (Homo sapiens, UniProt Q13547); assay: Inhibition of HDAC1 (unknown origin)
Sequence of Histone deacetylase 1 (Q13547 whole entry): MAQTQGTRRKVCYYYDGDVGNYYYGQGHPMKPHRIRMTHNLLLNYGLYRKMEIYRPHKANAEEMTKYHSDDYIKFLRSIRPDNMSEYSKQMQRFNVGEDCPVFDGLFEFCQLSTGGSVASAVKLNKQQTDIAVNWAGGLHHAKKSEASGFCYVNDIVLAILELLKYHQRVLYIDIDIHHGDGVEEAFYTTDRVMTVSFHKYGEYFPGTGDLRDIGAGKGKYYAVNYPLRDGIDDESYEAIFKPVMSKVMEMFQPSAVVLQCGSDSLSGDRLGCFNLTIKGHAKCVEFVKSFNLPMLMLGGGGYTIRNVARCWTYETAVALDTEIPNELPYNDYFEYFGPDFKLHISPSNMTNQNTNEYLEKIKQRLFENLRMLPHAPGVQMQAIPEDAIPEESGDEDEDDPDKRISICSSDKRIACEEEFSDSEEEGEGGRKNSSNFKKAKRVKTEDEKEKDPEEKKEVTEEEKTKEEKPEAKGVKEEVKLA

Homo sapiens [13] = organism: Homo sapiens; assay: Selectivity ratio of IC50 for HDAC1 (unknown origin) to IC50 for human His-tagged MOF by alphascreen assay
[14] = molecular target: T1, Histone acetyltransferase KAT8 (Homo sapiens); assay: Inhibition of MOF in human HCT116 cells assessed as decrease in SKP2 mRNA level after 3 days by quantitative real-time PCR analysis
[15] = molecular target: Protein arginine N-methyltransferase 1 (Homo sapiens, UniProt Q99873); assay: Inhibition of PRMT1 (unknown origin)
Sequence of Protein arginine N-methyltransferase 1 (Q99873 whole entry): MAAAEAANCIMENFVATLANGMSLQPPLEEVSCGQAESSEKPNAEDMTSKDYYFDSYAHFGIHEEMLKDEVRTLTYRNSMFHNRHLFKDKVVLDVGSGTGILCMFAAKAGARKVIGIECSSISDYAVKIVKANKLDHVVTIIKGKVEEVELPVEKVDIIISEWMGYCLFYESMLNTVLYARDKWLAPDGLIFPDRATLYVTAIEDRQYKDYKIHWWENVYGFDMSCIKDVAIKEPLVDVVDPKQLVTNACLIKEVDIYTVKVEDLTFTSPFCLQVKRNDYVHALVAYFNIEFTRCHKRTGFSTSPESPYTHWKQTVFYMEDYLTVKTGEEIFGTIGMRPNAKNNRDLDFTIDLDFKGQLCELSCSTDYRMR

[16] = molecular target: T1, Histone acetyltransferase KAT8 (Homo sapiens); assay: Inhibition of human His-tagged MOF using constant concentration histone H4 substrate and varying levels of acetyl-CoA by radioactive acetylation assay
HCT-116 [17] = assay: Inhibition of colony formation in human HCT116 cells after 14 days by crystal violet staining based assay; type: functional, cell-based
[18] = molecular target: T2, Histone acetyltransferase KAT8; assay: (§2) Binding affinity to human His-tagged MOF by SPR analysis
Method in brief: (§3)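 hMOF catalytic domain (173-458), N-terminal His6, expressed in E. coli BL21(DE3), amine-coupled to a CM5 chip in 10 mM sodium acetate pH 4.0; SPR at 25 °C in HBS (20 mM HEPES pH 7.4, 200 mM NaCl, 0.5% DMSO). Analyte 5–100 μM injected 120 s at 30 μL/min, then 300 s dissociation; Kd from a steady-state fit.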

[19] = molecular target: T1, Histone acetyltransferase KAT8 (Homo sapiens); assay: as §2; method in brief: as §3
[20] = molecular target: Histone acetyltransferase KAT2A (Homo sapiens, UniProt Q92830); assay: Inhibition of recombinant human GST-tagged Gcn5 using H3 as substrate in presence of [3H]-acetyl-CoA by phosphor image analysis
Sequence of Histone acetyltransferase KAT2A (Q92830 whole entry): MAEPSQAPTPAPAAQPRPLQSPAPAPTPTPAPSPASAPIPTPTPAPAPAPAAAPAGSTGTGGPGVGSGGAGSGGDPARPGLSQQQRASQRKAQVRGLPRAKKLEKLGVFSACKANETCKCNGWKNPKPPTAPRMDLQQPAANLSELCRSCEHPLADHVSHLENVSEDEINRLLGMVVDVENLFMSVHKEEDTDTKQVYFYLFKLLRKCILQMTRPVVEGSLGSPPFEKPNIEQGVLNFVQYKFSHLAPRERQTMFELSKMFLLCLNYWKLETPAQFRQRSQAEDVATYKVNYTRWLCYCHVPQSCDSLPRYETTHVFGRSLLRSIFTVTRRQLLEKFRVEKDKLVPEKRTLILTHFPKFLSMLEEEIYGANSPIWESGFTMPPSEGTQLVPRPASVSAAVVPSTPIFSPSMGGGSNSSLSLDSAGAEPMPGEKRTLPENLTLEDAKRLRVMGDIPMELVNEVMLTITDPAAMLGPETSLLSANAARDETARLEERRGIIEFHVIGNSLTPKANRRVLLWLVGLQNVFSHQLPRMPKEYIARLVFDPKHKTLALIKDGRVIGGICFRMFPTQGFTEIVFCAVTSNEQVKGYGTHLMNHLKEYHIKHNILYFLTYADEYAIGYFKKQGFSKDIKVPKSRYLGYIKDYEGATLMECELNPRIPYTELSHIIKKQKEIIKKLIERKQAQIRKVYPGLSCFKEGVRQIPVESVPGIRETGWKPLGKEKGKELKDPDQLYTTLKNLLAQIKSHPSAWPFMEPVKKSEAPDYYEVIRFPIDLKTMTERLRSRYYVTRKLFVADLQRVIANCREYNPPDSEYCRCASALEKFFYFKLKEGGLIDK

inhibition [1] [%] | inhibition [2] [%] | IC50 [3] [µM] | Structure (SMILES) | further results
16 | 18 |  | CCN(CC)S(=O)(=O)c1ccc(/C=C/c2nc3ccccc3s2)cc1F | 
0 | 14 |  | CCN(CC)S(=O)(=O)c1ccc(/C=C/c2nc3cc(C)ccc3s2)cc1 | 
100 | 100 | 27 | CCCCCCCc1ccc(CCc2cccc(O)c2C(=O)O)cc1 | IC50 [4]: 15 µM; inhibition (HCT-116 [5]): Active
64 | 89 |  | CCN(CC)S(=O)(=O)c1ccc(/C=C/c2nc3cc(Cl)ccc3s2)cc1 | IC50 [4]: 30 µM
28 | 30 |  | CCN(CC)S(=O)(=O)c1ccc(/C=C/c2nc3ccccc3s2)cc1C | 
93 | 100 |  | CCN(CC)S(=O)(=O)c1ccc(/C=C/c2nc3ccccc3s2)cc1 | inhibition [6]: Dose-dependent effect; Ratio IC50 (Homo sapiens [7]): > 11; Activity (HCT-116 [8]): Active; inhibition [9]: Dose-dependent effect; inhibition [10]: inactive; IC50 [11]: > 100 µM; Ratio IC50 (Homo sapiens [12]): > 11; IC50 (Histone deacetylase 1): > 100 µM; Ratio IC50 (Homo sapiens [13]): > 11; inhibition [14]: Dose-dependent effect; IC50 [15]: > 100 µM; IC50 [4]: 6 µM; inhibition [16]: Active; inhibition (HCT-116 [17]): Dose-dependent effect
17 | 33 |  | Cc1ccc(CNS(=O)(=O)c2ccc(/C=C/c3nc4ccccc4s3)cc2)cc1 | 
 |  |  | O=C(CCCCCCC(=O)Nc1ccccc1)NO | inhibition [9]: Dose-dependent effect
 |  | 29 | Cc1ccc(C2C(C(=O)c3cc4ccccc4o3)=C(O)C(=O)N2Cc2ccco2)cc1 (configuration not stated) | 
13 | 25 |  | O=S(=O)(Nc1ccccc1)c1ccc(/C=C/c2nc3ccccc3s2)cc1 | 
57 | 82 |  | CCN(CC)S(=O)(=O)c1ccc(/C=C/c2nc3cc(Br)ccc3s2)cc1 | IC50 [4]: 30 µM
53 | 84 |  | CCN(CC)S(=O)(=O)c1ccc(/C=C/c2nc3cc(F)ccc3s2)cc1 | Kd [18]: 19 µM; Activity [19]: Dose-dependent effect; IC50 [4]: 40 µM
 |  | 17 | Cc1ccc(-c2cc(C(=O)O)c3cc4c(C(=O)O)cc(-c5ccc(C)o5)nc4cc3n2)o1 | 
 |  | 25 | CC1CCc2c(sc3nnn(CC(=O)Nc4cccc5ccccc45)c(=O)c23)C1 (configuration not stated) | 
7 | 12 |  | CCN(CC)S(=O)(=O)c1ccc(/C=C/c2nc3ccccc3s2)cc1Cl | 
 |  | 74 | N#Cc1c(-c2ccccc2)cc(-c2cccs2)nc1SCC(=O)NCC(=O)O | 
0 | 28 |  | COc1ccc(CNS(=O)(=O)c2ccc(/C=C/c3nc4ccccc4s3)cc2)cc1 | 
1 | 11 |  | O=S(=O)(NCc1ccccc1)c1ccc(/C=C/c2nc3ccccc3s2)cc1 | 
 |  | 14 | O=C(Cc1cccc2ccccc12)Nc1ccc2nc(SCC(=O)N3CCCC3)sc2c1 | 
5 | 21 |  | CCN(CC)S(=O)(=O)c1ccc(/C=C/c2nc3ccc(Br)cc3s2)cc1 | 
 |  | 18 | CCc1nnc(NC(=O)CCSCCC(=O)Nc2nnc(CC)s2)s1 | 
14 | 13 |  | CCN(CC)S(=O)(=O)c1ccc(/C=C/c2nc3cc(OC)ccc3s2)cc1 | 
95 | 96 |  | CCN(CC)S(=O)(=O)c1ccc(/C=C/c2nc3cc(C)c(C)cc3s2)cc1 | IC50 [4]: 7.7 µM
 |  | 23 | Oc1cc(O)c2sc3nc(-c4cccs4)cc(-c4cccs4)c3c2n1 | 
9 | 14 |  | CN(C)S(=O)(=O)c1ccc(/C=C/c2nc3ccccc3s2)cc1 | 
 |  | 6.6 to 40 | CCN(CC)S(=O)(=O)c1ccc(/C=C/c2nc3ccc(F)cc3s2)cc1 | 
 |  |  | C=C1C(=O)O[C@H](CCC)[C@H]1C(=O)O | IC50 [20]: 100 µM
